Laboratory results reported in ChEMBL document CHEMBL4732053, “Design, synthesis and structure-activity relationship study of novel urea compounds as FGFR1 inhibitors to treat metastatic triple-negative breast cancer” (Eur J Med Chem, 2021).

Legend:
MDA-MB-231 = experiment: Cytotoxicity against human MDA-MB-231 cells assessed as reduction in cell viability incubated for 48 hrs by MTT assay; assay type: functional, cell-based; conditions: MDA-MB-231, 48 h
In short: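 MTT assay in MDA-MB-231 cells grown in DMEM with 10% heat-inactivated FBS at 37 °C and 5% CO2. Cells were seeded at 8000 per well, left 24 h, then exposed for 48 h to 0–25 μM in DMEM with 2% FBS (final DMSO 0.1%). MTT (0.5 mg/mL) was added for 2 h, formazan was dissolved in DMSO and read at 570 nm. Runs were in triplicate and IC50 was derived from the curves.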

[1] = target: Sodium-dependent dopamine transporter (Homo sapiens, UniProt Q01959); experiment: Inhibition of DAT (unknown origin)
[2] = target: DAT (sodium-dependent dopamine transporter) (Homo sapiens, UniProt Q01959); experiment: Inhibition of DAT (unknown origin) at 10 uM relative to control
In short: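 Primary radioligand-binding screen by the NIMH Psychoactive Drug Screening Program. Each compound was tested at a final concentration of 10 μM in triplicate or quadruplicate, and % inhibition was recorded. Data are mean ± SEM of four independent experiments. Compounds reaching at least 50% antagonist activity went on to secondary dose-response assays.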

[3] = Metabolic stability in Sprague-Dawley rat liver microsomes assessed as parent compound remaining in presence of NADPH measured up to 60 mins by LC-MS/MS analysis; assay type: ADME, Microsome; conditions: 1 h
In short: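 Pooled male Sprague-Dawley rat liver microsomes (6.2% mixture in potassium phosphate buffer) were used with an NADPH regenerating system. Compound, diluted to 5 μM before mixing, was prewarmed 10 min at 37 °C, then incubated with microsomes at 37 °C with shaking. Samples taken at 0, 5, 15, 30 and 60 min were quenched in ice-cold acetonitrile and centrifuged. Analysis was by LC-MS/MS, giving % remaining versus T0 from peak area ratios. Three independent experiments in triplicate.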

Sequence of DAT (sodium-dependent dopamine transporter) (Q01959 whole entry): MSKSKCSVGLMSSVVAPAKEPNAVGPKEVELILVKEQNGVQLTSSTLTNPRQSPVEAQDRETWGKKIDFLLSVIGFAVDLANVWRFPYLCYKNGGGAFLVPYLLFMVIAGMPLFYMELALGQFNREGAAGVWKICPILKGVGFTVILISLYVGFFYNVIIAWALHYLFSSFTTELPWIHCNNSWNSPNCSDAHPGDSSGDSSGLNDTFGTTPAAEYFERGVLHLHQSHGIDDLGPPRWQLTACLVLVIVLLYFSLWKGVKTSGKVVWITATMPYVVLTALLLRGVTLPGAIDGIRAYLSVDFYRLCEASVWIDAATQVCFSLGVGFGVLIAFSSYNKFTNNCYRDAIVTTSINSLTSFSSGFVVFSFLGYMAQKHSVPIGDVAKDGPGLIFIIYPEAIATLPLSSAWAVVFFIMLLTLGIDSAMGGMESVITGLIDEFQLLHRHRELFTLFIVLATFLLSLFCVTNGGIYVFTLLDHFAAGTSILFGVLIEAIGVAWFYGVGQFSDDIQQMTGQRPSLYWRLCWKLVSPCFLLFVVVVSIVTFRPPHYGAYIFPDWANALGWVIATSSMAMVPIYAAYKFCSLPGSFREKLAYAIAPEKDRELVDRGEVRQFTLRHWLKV
Sequence of Sodium-dependent dopamine transporter (Q01959 whole entry): as above

Row | Structure (SMILES) | IC50 (MDA-MB-231) | Ki [1] | inhibition at 10 µM [2] | Stabilty [3]
1 | O=C(NCCCCC(c1ccc(F)cc1)c1ccc(F)cc1)Nc1ccc(C(F)(F)F)cc1 | 2.78 µM |  |  | 
2 | O=C(NCCCCC(c1ccc(F)cc1)c1ccc(F)cc1)c1ccc(Cl)c(C(F)(F)F)c1 | 11.7 µM | 0.603 µM | 51% | 
3 | Cc1ccc(NC(=O)NCCCCC(c2ccc(F)cc2)c2ccc(F)cc2)cc1C | > 20 µM | 0.08 µM | 79% | 
4 | O=C(CCCCC(c1ccc(F)cc1)c1ccc(F)cc1)Nc1ccc(Cl)c(C(F)(F)F)c1 | 11.4 µM |  | 33% | 
5 | O=C(NCCCCN(c1ccc(F)cc1)c1ccc(F)cc1)Nc1ccc(Cl)cc1 | > 20 µM | 0.405 µM | 68% | 
6 | Fc1ccc(C(CCCCOCc2ccc(Oc3ccc(Cl)cc3)cc2)c2ccc(F)cc2)cc1 | > 20 µM |  |  | 
7 | O=C(NCCCCC(c1ccc(F)cc1)c1ccc(F)cc1)Nc1ccc([N+](=O)[O-])cc1 | 6.47 µM |  |  | 
8 | CN(CCCCC(c1ccc(F)cc1)c1ccc(F)cc1)C(=O)Nc1ccc(Cl)c(C(F)(F)F)c1 | 6.02 µM | 0.998 µM | 73% | 
9 | CC(=O)Nc1cc(NC(=O)NCCCCC(c2ccc(F)cc2)c2ccc(F)cc2)ccc1Cl | 9.12 µM | 0.609 µM | 76% | 
10 | CN(CCCCC(c1ccc(F)cc1)c1ccc(F)cc1)C(=O)N(C)c1ccc(Cl)c(C(F)(F)F)c1 | > 20 µM |  | 26% | 
11 | Nc1ccc(C(CCCCNC(=O)Nc2ccc(Cl)c(C(F)(F)F)c2)c2ccc(N)cc2)cc1 | 12.2 µM |  |  | 
12 | Fc1ccc(C(CCCCOC2COC(c3ccccc3)OC2)c2ccc(F)cc2)cc1 (centres undefined) | > 20 µM |  |  | 
13 | Cc1ccc(NC(=O)NCCCCN(c2ccc(F)cc2)c2ccc(F)cc2)cc1C | > 20 µM |  |  | 
14 | O=C(NCCCCC(c1ccc(OC(F)(F)F)cc1)c1ccc(OC(F)(F)F)cc1)Nc1ccc(Cl)c(C(F)(F)F)c1 | 1.69 µM |  |  | 
15 | COc1ccc(C(CCCCNC(=O)Nc2ccc(Cl)c([N+](=O)[O-])c2)c2ccc(OC)cc2)cc1 | 3.99 µM | 0.144 µM | 64% | 
16 | O=C(NCCCCC(c1ccc(F)cc1)c1ccc(F)cc1)Nc1cccc(C(F)(F)F)c1 | 3.38 µM |  |  | 
17 | O=C(OCCCC(c1ccc(F)cc1)c1ccc(F)cc1)c1cc(Cl)c(OCc2ccccc2)c(Cl)c1 | > 20 µM |  |  | 
18 | O=C(NCCCCC(c1ccc(F)cc1)c1ccc(F)cc1)Nc1cccc([N+](=O)[O-])c1 | 3.79 µM |  |  | 
19 | CC(=O)Nc1ccc(NC(=O)NCCCCC(c2ccc(F)cc2)c2ccc(F)cc2)cc1 | > 20 µM |  |  | 
20 | O=C(Nc1ccc(Cl)c(C(F)(F)F)c1)N1CCC(CC(c2ccc(F)cc2)c2ccc(F)cc2)CC1 | 4.84 µM |  | 24% | 
21 | O=C(NCCCCC(c1ccc(F)cc1)c1ccc(F)cc1)Nc1ccc([N+](=O)[O-])c(Cl)c1 | 3.47 µM |  |  | 
22 | Cc1cc(Cl)ccc1NC(=O)NCCCCC(c1ccc(F)cc1)c1ccc(F)cc1 | > 20 µM | 0.118 µM | 58% | 
23 | Cc1cccc(NC(=O)NCCCCC(c2ccc(F)cc2)c2ccc(F)cc2)c1 | > 20 µM |  |  | 
24 | O=C(NCCCCC(c1ccc(F)cc1)c1ccc(F)cc1)Nc1ccc(Cl)c(C(F)(F)F)c1 | 3.15 µM | 0.0065 µM | 90% | Stable
25 | Cc1ccc(NC(=O)NCCCCC(c2ccc(F)cc2)c2ccc(F)cc2)cc1 | > 20 µM |  |  | 
26 | O=C(NCCCCC(c1ccc(F)cc1)c1ccc(F)cc1)Nc1ccc(Cl)c([N+](=O)[O-])c1 | 4.06 µM |  |  | 
27 | Fc1ccc(C(CCCCNC(=S)Nc2ccc(Cl)c(C(F)(F)F)c2)c2ccc(F)cc2)cc1 | 3.66 µM |  |  | 

Row | Structure (SMILES) | IC50 (MDA-MB-231) | Ki [1] | inhibition at 10 µM [2] | Stabilty [3]
28 | O=C(NCCCCC(c1ccc(F)cc1)c1ccc(F)cc1)Nc1ccc(Br)cc1I | > 20 µM |  |  | 
29 | O=C(NCCCCC(c1ccc(F)cc1)c1ccc(F)cc1)Nc1ccc(Cl)cc1C(F)(F)F | > 20 µM |  | 20% | 
30 | O=C(Nc1ccc(Cl)c(C(F)(F)F)c1)N1CCC(=C(c2ccc(F)cc2)c2ccc(F)cc2)CC1 | 5.65 µM |  |  | 
31 | Nc1ccc(NC(=O)NCCCCC(c2ccc(F)cc2)c2ccc(F)cc2)cc1 | > 20 µM |  |  | 
32 | O=C(NCCCCC(c1ccc(F)cc1)c1ccc(F)cc1)Nc1cccc(Cl)c1 | 5.07 µM |  |  | 
33 | O=C(NCCCCC(c1ccc(F)cc1)c1ccc(F)cc1)Nc1ccc(I)cc1 | 11.8 µM |  | 24% | 
34 | O=C(NCCCCN(c1ccc(F)cc1)c1ccc(F)cc1)Nc1ccc(Br)cc1I | > 20 µM |  |  | 
35 | Cc1ccc(C(CCCCNC(=O)Nc2ccc(Cl)c(C(F)(F)F)c2)c2ccc(C)cc2)cc1 | 2.51 µM |  | 38% | 
36 | O=C(NCCCCN(c1ccc(F)cc1)c1ccc(F)cc1)Nc1ccc(Cl)c(C(F)(F)F)c1 | 5.04 µM | 0.043 µM | 85% | 
37 | O=C(NCCCCC(c1ccc([N+](=O)[O-])cc1)c1ccc([N+](=O)[O-])cc1)Nc1ccc(Cl)c(C(F)(F)F)c1 | 1.23 µM |  |  | 
38 | O=C(NCCCCCc1ccc(F)cc1)Nc1ccc(Cl)c(C(F)(F)F)c1 | 5.44 µM |  |  | 
39 | O=C(NCCCC(c1ccc(F)cc1)c1ccc(F)cc1)Nc1ccc(Cl)c(C(F)(F)F)c1 | 3.5 µM | 0.141 µM | 86% | 
40 | Nc1cc(NC(=O)NCCCCC(c2ccc(F)cc2)c2ccc(F)cc2)ccc1Cl | 9.24 µM |  |  | 
41 | Fc1ccc(C(CCCCN(c2ccc(F)cc2)c2ccc(F)cc2)c2ccc(F)cc2)cc1 | > 20 µM |  |  | 
42 | O=C(NCCCCC(c1ccccc1)c1ccccc1)Nc1ccc(Cl)c(C(F)(F)F)c1 | 5.72 µM |  |  | 
43 | OC1(c2ccc(Cl)c(C(F)(F)F)c2)CCN(CCCC(c2ccc(F)cc2)c2ccc(F)cc2)CC1 [PENFLURIDOL] | 2.3 µM |  |  | 
44 | O=C(Nc1ccc(Cl)c(C(F)(F)F)c1)OCCCCC(c1ccc(F)cc1)c1ccc(F)cc1 | 4.58 µM |  | 49% | 
45 | O=C(NCCCCCC(c1ccc(F)cc1)c1ccc(F)cc1)Nc1ccc(Cl)c(C(F)(F)F)c1 | 2.57 µM | 0.399 µM | 77% | 
46 | COC(=O)c1ccc(NC(=O)NCCCCC(c2ccc(F)cc2)c2ccc(F)cc2)cc1C(F)(F)F | 4.43 µM |  |  | 
47 | O=C(NCCCCC(c1ccc(F)cc1)c1ccc(F)cc1)Nc1ccc(C(=O)O)c(C(F)(F)F)c1 | > 20 µM |  |  | 
48 | O=C(NCCCCN(c1ccc(F)cc1)c1ccc(F)cc1)Nc1ccc(I)cc1 | > 20 µM |  |  | 
49 | O=C(Nc1ccc(Cl)c(C(F)(F)F)c1)N1CCC(C(c2ccc(F)cc2)c2ccc(F)cc2)CC1 | 11.4 µM | 1.59 µM | 52% | 
50 | O=S(=O)(c1ccc(Cl)c(C(F)(F)F)c1)N1CCN(CCCCC(c2ccc(F)cc2)c2ccc(F)cc2)CC1 | > 20 µM |  |  | 
51 | Cc1ccc(C(CCCCNC(=O)Nc2ccc(Cl)cc2)c2ccc(C)cc2)cc1 | 17.9 µM | 0.535 µM | 59% | 
52 | CC(=O)Nc1ccc(C(CCCCNC(=O)Nc2ccc(Cl)c(C(F)(F)F)c2)c2ccc(NC(C)=O)cc2)cc1 | > 20 µM |  |  | 
53 | COc1ccc(C(CCCCNC(=O)Nc2ccc(Cl)c(C(F)(F)F)c2)c2ccc(OC)cc2)cc1 | 3.3 µM | 0.04 µM | 75% | 
